This is an account of results in ChEMBL document CHEMBL1154121, “alpha-Substituted norstatines as the transition-state mimic in inhibitors of multiple digestive vacuole malaria aspartic proteases” (Bioorg Med Chem, 2009).

The source made the active and inactive calls. The rule behind the calls is not given here. Where only a bound is given, the exact number is not on record here.

T1 sequence (P07339 65-162 limits assumed): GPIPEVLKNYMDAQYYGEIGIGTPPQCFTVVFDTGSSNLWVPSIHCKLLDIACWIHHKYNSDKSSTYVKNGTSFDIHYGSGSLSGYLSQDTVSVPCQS
T1 sequence (P07339 169-412 limits assumed): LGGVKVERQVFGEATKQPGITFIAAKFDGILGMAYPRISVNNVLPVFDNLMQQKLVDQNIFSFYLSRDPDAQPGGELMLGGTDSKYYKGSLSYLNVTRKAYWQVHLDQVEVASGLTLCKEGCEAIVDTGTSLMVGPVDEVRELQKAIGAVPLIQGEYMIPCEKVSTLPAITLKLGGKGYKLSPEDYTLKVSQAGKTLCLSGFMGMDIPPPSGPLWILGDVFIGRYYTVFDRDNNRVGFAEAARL
Beta-secretase 1 (Homo sapiens), sequence (P56817 whole entry): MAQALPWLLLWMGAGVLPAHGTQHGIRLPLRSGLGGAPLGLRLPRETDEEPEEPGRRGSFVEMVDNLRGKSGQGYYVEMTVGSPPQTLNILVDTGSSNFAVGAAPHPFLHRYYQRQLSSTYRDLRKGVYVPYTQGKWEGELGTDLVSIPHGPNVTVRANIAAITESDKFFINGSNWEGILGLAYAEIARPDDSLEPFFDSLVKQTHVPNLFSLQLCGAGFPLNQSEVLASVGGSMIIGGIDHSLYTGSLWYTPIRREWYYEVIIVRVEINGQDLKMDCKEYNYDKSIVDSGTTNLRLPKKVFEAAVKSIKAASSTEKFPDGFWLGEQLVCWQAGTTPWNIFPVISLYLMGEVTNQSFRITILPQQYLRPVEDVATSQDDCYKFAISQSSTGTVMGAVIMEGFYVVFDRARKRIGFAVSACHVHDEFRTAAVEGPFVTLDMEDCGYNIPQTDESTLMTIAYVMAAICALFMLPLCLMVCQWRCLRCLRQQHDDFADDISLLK

Tested on in the first assay: not listed separately
Kind of assay: Selectivity ratio of Ki for human liver cathepsin D to Ki for Plasmodium falciparum plasmepsin-2 expressed in Escherichia coli BL21 (DE3).
Regarding `Cc1cccc(C)c1OCC(=O)N[C@@H](Cc1ccccc1)[C@H](O)C(=O)N1CSC(C)(C)[C@H]1C(=O)N[C@H]1c2ccccc2C[C@H]1O`, the Ratio Ki came to 4.

The next assay deals with Protease (Human immunodeficiency virus 1, UniProt Q9YQ12). In words: Inhibition of HIV1 protease. Summed up: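 Recombinant HIV-1 protease expressed in E. coli; Ki from fluorometric assay, two independent measurements; a reference inhibitor included to check variability, standard deviation ±50% of mean.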
Protease, sequence (Q9YQ12 whole entry): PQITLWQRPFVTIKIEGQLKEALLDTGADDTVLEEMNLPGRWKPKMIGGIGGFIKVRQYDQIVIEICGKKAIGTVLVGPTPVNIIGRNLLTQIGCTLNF
Broadly, the Ki is a dissociation constant, usually derived from enzyme kinetics or from competition with a known ligand. Read a low Ki as tighter binding. `Cc1cccc(C)c1OCC(=O)NCC(O)(CCc1ccccc1)C(=O)N[C@@H](Cc1ccccc1)C(=O)N[C@H]1c2ccccc2C[C@H]1O` (stereo in doubt; (B)-20) [listing 1 of 2 here] gave a Ki of 1000 nM.

Compound `COC(=O)N[C@H](C(=O)NN(Cc1ccccc1)C[C@](O)(Cc1ccccc1)C(=O)N[C@H]1c2ccccc2C[C@H]1O)C(C)(C)C` registered an inhibition constant Ki of 2200 nM.

For `COC(=O)N[C@H](C(=O)NN(Cc1ccccc1)C[C@@](O)(Cc1ccccc1)C(=O)N[C@H]1c2ccccc2C[C@H]1O)C(C)(C)C`, the Ki amounted to 6 nM.

The target in another assay is Plasmepsin I (Plasmodium falciparum, UniProt P39898). In words: Inhibition of Plasmodium falciparum plasmepsin-1.
Plasmepsin I, sequence (P39898 whole entry): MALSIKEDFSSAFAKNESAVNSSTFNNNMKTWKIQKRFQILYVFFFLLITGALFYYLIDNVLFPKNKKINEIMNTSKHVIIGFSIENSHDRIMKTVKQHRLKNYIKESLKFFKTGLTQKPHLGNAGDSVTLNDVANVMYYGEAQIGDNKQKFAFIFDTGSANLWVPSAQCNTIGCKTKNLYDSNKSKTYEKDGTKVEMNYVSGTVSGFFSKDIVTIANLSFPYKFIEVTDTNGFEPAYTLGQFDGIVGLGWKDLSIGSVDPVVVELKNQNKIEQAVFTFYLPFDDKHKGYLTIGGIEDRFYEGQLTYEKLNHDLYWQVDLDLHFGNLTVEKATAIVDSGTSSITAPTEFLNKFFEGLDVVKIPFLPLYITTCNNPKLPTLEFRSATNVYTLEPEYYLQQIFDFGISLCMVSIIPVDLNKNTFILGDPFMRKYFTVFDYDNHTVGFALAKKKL
A word on the IC50: it is the concentration that inhibits the measured activity by half. Higher therefore signals a need for much substance. `Cc1cccc(C)c1OCC(=O)N[C@@H](Cc1ccccc1)[C@H](O)C(=O)N1CSC(C)(C)[C@H]1C(=O)N[C@H]1c2ccccc2C[C@H]1O` had a 50% inhibitory concentration (IC50) of 280 nM.

Tested on in the next assay: not listed separately
In words: Inhibition of Plasmodium falciparum plasmepsin-4. Summed up: (§1)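 Self-activated in 0.1 M sodium acetate pH 4.5, 37 °C, 5 min. Chromogenic substrate hydrolysis followed spectrophotometrically; Michaelis-Menten curves at ≥5 substrate levels with no inhibitor and two inhibitor concentrations, fitted together for Ki.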
Consider `COC(=O)N[C@H](C(=O)NN(Cc1ccccc1)C[C@](O)(Cc1ccccc1)C(=O)N[C@H]1c2ccccc2C[C@H]1O)C(C)(C)C`, for which affinity was put at a Ki of 48000 nM.

The compound `COC(=O)N[C@H](C(=O)NN(Cc1ccccc1)C[C@@](O)(Cc1ccccc1)C(=O)N[C@H]1c2ccccc2C[C@H]1O)C(C)(C)C` returned a Ki of 12000 nM.

Turning to `Cc1cccc(C)c1OCC(=O)N[C@@H](Cc1ccccc1)[C@H](O)C(=O)N1CSC(C)(C)[C@H]1C(=O)N[C@H]1c2ccccc2C[C@H]1O`, the half-maximal inhibitory concentration (IC50) was 15 nM.

Tested on in a further assay: not listed separately
In words: Inhibition of Plasmodium malariae plasmepsin-4. The gist of the method:
as §1
As for `Cc1ccccc1CNC(=O)[C@H]1N(C(=O)[C@@H](O)[C@H](Cc2ccccc2)NC(=O)c2cccc(O)c2C)CSC1(C)C`, the inhibitory constant (Ki) was determined as 110 nM.

The next assay has as its target Beta-secretase 1 (Homo sapiens) (UniProt P56817). In words: Inhibition of human BACE1 at < 10 uM.
With `Cc1cccc(C)c1OCC(=O)NCC(O)(CCc1ccccc1)C(=O)N[C@@H](Cc1ccccc1)C(=O)N[C@H]1c2ccccc2C[C@H]1O` (stereo in doubt; (B)-20) [listing 2 of 2 here], the result was inactive.

On to `Cc1cccc(C)c1OCC(=O)NCC(O)(CCc1ccccc1)C(=O)N[C@@H](Cc1ccccc1)C(=O)N[C@H]1c2ccccc2C[C@H]1O` (stereo in doubt; (A)-20) [listing 1 of 2 here], for which the outcome was inactive.

Another assay has as its target T1, Cathepsin D (Homo sapiens, UniProt P07339). Kind of assay: Inhibition of human liver cathepsin D. The gist of the method:
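Human liver cathepsin D activated 20 min at 37 °C in 100 mM sodium acetate pH 4.5, 10% glycerol, 0.01% Tween 20. Inhibitor serially diluted in DMSO (1% final) added before 3 µM DABCYL-Glu-Arg-Nle-Phe-Leu-Ser-Phe-Pro-EDANS; fluorescence increase read over 10 min. IC50 from Langmuir isotherm assuming competitive inhibition, converted to Ki via IC50/(1+[S]/Km); top concentration limited to 10.0 µM by inhibitor fluorescence.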
The compound `Cc1cccc(C)c1OCC(=O)NCC(O)(CCc1ccccc1)C(=O)N[C@@H](Cc1ccccc1)C(=O)N[C@H]1c2ccccc2C[C@H]1O` (stereo in doubt; (A)-20) [listing 2 of 2 here] showed a Ki above 10000 nM.

In turn, `Cc1cccc(C)c1OCC(=O)NCC(O)(CCc1ccccc1)C(=O)N[C@@H](Cc1ccccc1)C(=O)N[C@H]1c2ccccc2C[C@H]1O` (stereo in doubt; (B)-20) [listing 1 of 2 here] showed a Ki above 10000 nM.

In the case of `Cc1cccc(C)c1OCC(=O)N[C@@H](Cc1ccccc1)[C@H](O)C(=O)N1CSC(C)(C)[C@H]1C(=O)N[C@H]1c2ccccc2C[C@H]1O`, the inhibitory constant (Ki) was determined as 2 nM.

A further assay concerns Human immunodeficiency virus 1. Kind of assay: Antiviral activity against HIV1 replication in infected cells. The class given is functional, organism-based.
The EC50 is the concentration needed to bring the measured effect to its halfway point. Lower therefore signals an effect from little substance. Take `COC(=O)N[C@H](C(=O)NN(Cc1ccccc1)C[C@](O)(Cc1ccccc1)C(=O)N[C@H]1c2ccccc2C[C@H]1O)C(C)(C)C`: the half-maximal effective concentration (EC50) was above 10000 nM.

In turn, `COC(=O)N[C@H](C(=O)NN(Cc1ccccc1)C[C@@](O)(Cc1ccccc1)C(=O)N[C@H]1c2ccccc2C[C@H]1O)C(C)(C)C` displayed a half-maximal effective concentration (EC50) of 1900 nM.

The test system of the next assay is Plasmodium falciparum. In words: Antiplasmodial activity against Plasmodium falciparum infected in erythrocyte culture. The class given is functional, organism-based.
As for `Cc1cccc(C)c1OCC(=O)N[C@@H](Cc1ccccc1)[C@H](O)C(=O)N1CSC(C)(C)[C@H]1C(=O)N[C@H]1c2ccccc2C[C@H]1O`, the IC50 amounted to 6800 nM.

The target of the next assay is Plasmepsin III (Plasmodium falciparum, UniProt Q9Y006). Kind of assay: Inhibition of Plasmodium falciparum histo-aspartyl protease.
Plasmepsin III, sequence (Q9Y006 whole entry): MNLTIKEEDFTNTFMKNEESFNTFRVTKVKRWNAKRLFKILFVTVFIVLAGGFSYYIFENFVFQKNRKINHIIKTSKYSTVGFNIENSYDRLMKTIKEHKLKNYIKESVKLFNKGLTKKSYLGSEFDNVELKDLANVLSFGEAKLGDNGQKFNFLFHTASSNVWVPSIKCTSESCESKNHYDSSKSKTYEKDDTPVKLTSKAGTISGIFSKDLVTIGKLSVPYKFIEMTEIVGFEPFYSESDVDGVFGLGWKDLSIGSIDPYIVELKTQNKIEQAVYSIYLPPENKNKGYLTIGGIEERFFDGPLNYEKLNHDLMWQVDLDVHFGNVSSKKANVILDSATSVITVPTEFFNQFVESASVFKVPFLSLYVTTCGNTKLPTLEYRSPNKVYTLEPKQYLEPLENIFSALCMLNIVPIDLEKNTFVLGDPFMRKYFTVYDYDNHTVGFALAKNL
`Cc1cccc(C)c1OCC(=O)N[C@@H](Cc1ccccc1)[C@H](O)C(=O)N1CSC(C)(C)[C@H]1C(=O)N[C@H]1c2ccccc2C[C@H]1O` returned a concentration for half-maximal inhibition (IC50) of 690 nM.

Tested on in a further assay: not listed separately
In words: Inhibition of Plasmodium falciparum plasmepsin-4 expressed in Escherichia coli BL21 (DE3) by spectrophotometric assay with chromogenic substrate.
`Cc1cccc(C)c1OCC(=O)NCC(O)(CCc1ccccc1)C(=O)N[C@@H](Cc1ccccc1)C(=O)N[C@H]1c2ccccc2C[C@H]1O` (stereo in doubt; (A)-20) [listing 2 of 2 here] returned an inhibition constant Ki above 20000 nM.

Another assay addresses T1, Cathepsin D. Kind of assay: Ratio of compound Ki to KNI-10006 Ki for human liver cathepsin D.
As to `Cc1cccc(C)c1OCC(=O)NCC(O)(CCc1ccccc1)C(=O)N[C@@H](Cc1ccccc1)C(=O)N[C@H]1c2ccccc2C[C@H]1O` (stereo in doubt; (B)-20) [listing 2 of 2 here], the Ratio Ki is 5000.

In the case of `Cc1cccc(C)c1OCC(=O)NCC(O)(CCc1ccccc1)C(=O)N[C@@H](Cc1ccccc1)C(=O)N[C@H]1c2ccccc2C[C@H]1O` (stereo in doubt; (A)-20) [listing 1 of 2 here], the Ratio Ki amounted to 5000.

With `Cc1cccc(C)c1OCC(=O)NCC(O)(CCc1ccccc1)C(=O)N1CCC[C@H]1C(=O)N[C@H]1c2ccccc2C[C@H]1O` (stereo in doubt; (A)-19), the Ratio Ki came out at 5000.

For the compound `Cc1cccc(C)c1OCC(=O)NCC(O)(CCc1ccccc1)C(=O)N1CCC[C@H]1C(=O)N[C@H]1c2ccccc2C[C@H]1O` (stereo in doubt; (B)-19), the Ratio Ki amounted to 5000.
